Lmaj promast: Leishmania major promastigote growth inhibition, primary screen; Leishmania major promastigotes, resazurin fluorescence viability; inhibition, % at 10 µM; hit rate 9% among 200,000; in the data active means inhibition above about 50%;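 further: promastigotes grown with compound for 44 hours at 28 °C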
TNAP inh no acc: human TNAP enzyme inhibitors, primary screen, biochemical, luminescent, no phosphate acceptor, uHTS; hit rate 0.26% among 200,000; AID 1012, 2008; inhibition, % at 20 µM; purified TNAP, CDP-star luminescence, 30 min; Alkaline phosphatase, tissue-nonspecific isozyme (Homo sapiens), P05186;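 active means tissue-nonspecific alkaline phosphatase inhibition above about 50% at 20 µM in the single-dose screen, limit read from the data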
Target sequence (P05186 whole entry, looked up): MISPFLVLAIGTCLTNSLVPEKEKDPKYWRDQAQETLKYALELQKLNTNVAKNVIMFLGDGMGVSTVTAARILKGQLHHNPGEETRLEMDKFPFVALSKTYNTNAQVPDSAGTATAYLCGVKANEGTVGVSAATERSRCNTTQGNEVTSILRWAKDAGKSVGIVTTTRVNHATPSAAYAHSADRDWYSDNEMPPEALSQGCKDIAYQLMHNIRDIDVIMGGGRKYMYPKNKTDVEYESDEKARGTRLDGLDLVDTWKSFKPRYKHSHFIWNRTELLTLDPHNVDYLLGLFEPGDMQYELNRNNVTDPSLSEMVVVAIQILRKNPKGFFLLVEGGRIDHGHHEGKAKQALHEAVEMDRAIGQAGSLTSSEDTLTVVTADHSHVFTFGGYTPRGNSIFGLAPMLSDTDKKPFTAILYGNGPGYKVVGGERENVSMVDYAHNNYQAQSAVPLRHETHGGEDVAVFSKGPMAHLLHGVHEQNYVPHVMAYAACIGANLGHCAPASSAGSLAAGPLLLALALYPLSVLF
TNAP inh hi DEA: human TNAP enzyme inhibitors, primary screen, biochemical, luminescent, high phosphate acceptor level, uHTS | Alkaline phosphatase, tissue-nonspecific isozyme (Homo sapiens), P05186 | purified TNAP, CDP-star luminescence, 1 M DEA | inhibition, % at 20 µM | hit rate 0.03% among 200,000 | AID 1135, 2008;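 active means over 50% inhibition of tissue-nonspecific alkaline phosphatase at 20 µM in the single-dose screen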
TNAP act hiacc: TNAP activators at high phosphate acceptor level, primary screen, biochemical, luminescence, uHTS. AID 1136, 2008. activation factor at 20 µM. Alkaline phosphatase, tissue-nonspecific isozyme (Homo sapiens), P05186. 200,000 tested, under 10 active. purified TNAP, CDP-star luminescence, 1 M DEA, 30 min; active compounds read high; 0 = EDTA background, 1 = DMSO-only activity;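 active means activation factor at least 2 at 20 µM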
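system = human TNAP | amount = enzyme diluted 1/800 final | reagent = 100 µM CDP-star substrate | signal = luminescent substrate turnover signal | dosing = one dose, 20 µM | benchmarks = EDTA negative control, DMSO positive control | measure = activation factor | timing = 30 min reaction, room temperature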
HCT116 PTEN-null: growth suppression of PTEN-null HCT116, primary screen, cell-based, CellTiter-Glo; HCT116 PTEN-null viability, 60 h; active compounds read low; viability, % at 10 µM; hit rate 1.2% among 140,000;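 active means viability at or below a set limit, 4 SD under the median of all tested compounds, cut at about 3.7% in these data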;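 further: PTEN knockout HCT116 line with beta catenin targeted HCT116 as companion control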
HCT116 bCat-KO: primary screen for growth suppressors in beta-catenin knockout HCT116 cells (colon tumor, human). HCT116 beta-catenin knockout viability, CellTiter-Glo, 60 h; active compounds read low. viability, % at 10 µM. AID 818, 2007. hit rate 1.5% among 140,000;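 active means viability at or under a set limit, the compound median less 4 SD, cut at about 6% in these data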
Numbers stand for hits; n = inactive; x = no result shown. Hits are enriched below; roughly 9.6% of the tested compounds scored in any of these assays.

SMILES	Lmaj promast	TNAP inh no acc	TNAP inh hi DEA	TNAP act hiacc	HCT116 PTEN-null	HCT116 bCat-KO
CCCNC(=O)COC(=O)c1ccccc1C(=O)N(C)C1CCCCC1	n	n	n	n	n	n
c1ccc(COc2ccc(OCCCN3CCCC3)cc2)cc1	100	n	n	n	n	n
O=C(CN(c1cccc(C(F)(F)F)c1)S(=O)(=O)c1ccc(Cl)c([N+](=O)[O-])c1)NCc1ccccc1Cl	99.9	n	n	n	n	n
CC(C)(C)NCC(O)COc1c(F)cc(Br)cc1F (stereo unspecified)	n	n	n	n	n	n
Clc1ccc(C(c2nnnn2C2CCCC2)N2CCN(Cc3ccncc3)CC2)cc1 (stereo unspecified)	88	n	n	n	n	n
COCc1nnc(NC(=O)c2ccccc2[N+](=O)[O-])s1	n	n	n	n	n	n
CCN1C(=O)[C@H]2[C@H]3[C@H](O)[C@H](O)C/C(=N\O[C@H](C)c4cn([C@H](CO)Cc5ccccc5)nn4)[C@@H]3CC[C@H]2C1=O	n	n	n	n	n	n
O=C(COc1ncnc2c(Cl)cc(Cl)cc12)Nc1cc([N+](=O)[O-])ccc1Cl	52	n	n	n	n	n
CCOc1ccc2oc(C(=O)NC3CCN(Cc4ccccc4)CC3)c(C)c2c1	83	n	n	n	x	x
COc1cccc(C(c2c(NC(=O)c3ccccc3)sc(C)c2C)N2CCN(C)CC2)c1 (stereo unspecified)	n	n	n	n	n	n
COc1ccccc1NC(=O)CN1CCSc2ccccc21	n	n	n	n	x	x
S=C(NCCc1ccccc1)Nc1ccc(Br)cn1	n	n	n	n	x	x
O=C(O)CC(NC(=O)Cc1ccc(Cl)cc1)c1ccco1 (stereo unspecified)	n	n	n	n	x	x
COc1ccc(-c2cnc(N)n2C)cc1	n	n	n	n	x	x
CCN(Cc1ccccc1)C(c1ccccn1)c1nnnn1C1CCCCC1 (stereo unspecified)	n	n	n	n	n	n
Cc1ccc2[nH]c3c(c2c1)CN(C(=O)CN1CCN(c2cccc(C)c2C)CC1)CC3	66	n	n	n	n	n
O=c1c2ccccc2nc2c3ccccc3c(NCc3ccco3)nn12	n	n	n	n	n	n
O=C(Nc1cc(Sc2ccccn2)cc([N+](=O)[O-])c1)c1cccc(F)c1	95	n	n	n	n	n
O=C(NCCCN1CCc2ccccc2C1)Nc1ccc(Cl)cc1	78	n	n	n	n	n
CC(C)C[C@H](NC(=O)OC(C)(C)C)c1nnc(SCc2ccccc2)o1	84.6	n	n	n	n	n
Cc1cc(NS(=O)(=O)c2ccc(NC(=S)NC(=O)c3ccc(C(C)(C)C)cc3)cc2)no1	n	n	n	n	n	n
CC(C)Cn1cnc2c(c(-c3ccccc3)c(-c3ccccc3)n2Cc2ccco2)c1=N	100	n	n	n	3.0	2.8
Cc1ccnc(SCc2cc(=O)c(OC(=O)c3ccc(Cl)c([N+](=O)[O-])c3)co2)n1	96	n	n	n	n	n
COc1ccc2cc(S(=O)(=O)N3CCCCCC3)ccc2c1	57	n	n	n	x	x
Cc1nnc(NC(=O)c2ccc(S(=O)(=O)N(C)Cc3ccccc3)cc2)o1	77	n	n	n	n	n
SMILES	Lmaj promast	TNAP inh no acc	TNAP inh hi DEA	TNAP act hiacc	HCT116 PTEN-null	HCT116 bCat-KO
O=C(Nc1cccc(Cl)c1)Nc1nnc(-c2ccncc2)s1	65	n	n	n	3.2	3.8
Nc1ccc2nc(SCC(=O)Nc3ccc(N4CCOCC4)c(Cl)c3)sc2c1	n	n	n	n	n	n
Cc1ccc(NC(=O)C2CC(Cl)=CCC2C(=O)O)c([N+](=O)[O-])c1 (stereo unspecified)	n	n	n	n	x	x
COc1ccc(C(=O)/C=C/C(=O)N(CC(=O)NC2CCCCC2)Cc2ccc(F)cc2)c(O)c1	n	n	n	n	x	x
COCCN(C(=S)Nc1c(C)cccc1C)C(C)c1cccs1 (stereo unspecified)	56	n	n	n	x	x
CC(=O)c1cccc(NC(=O)c2ccc(N(Cc3ccc(C)cc3)S(C)(=O)=O)cc2)c1	53.2	n	n	n	n	n
O=C(NCc1ccccc1Cl)c1ccc2nc[nH]c2c1	n	n	n	n	n	n
O=C(O)c1cc2c(s1)CCCC2	n	n	n	n	n	n
CC1(C)C2CC=C(/C=N/NC(=O)c3ccccc3Br)C1C2 (stereo unspecified)	100	n	n	n	n	n
CCOC(=O)C1CCN(CCC(=O)Nc2ccc(C)cc2)CC1	56	n	n	n	x	x
COc1ccc(/C=C/C(=O)Nc2cc(S(=O)(=O)N3CCOCC3)ccc2C)cc1OC	n	n	n	n	x	x
CCOc1cc2c3c(c1)C1(Nc4ccccc4S1)C(=O)N3C(C)(C)CC2C (stereo unspecified)	n	n	n	n	n	n
c1ccc(C(c2ccccc2)N2CCN(C(c3ccccn3)c3nnnn3C3CCCC3)CC2)cc1 (stereo unspecified)	57	n	n	n	x	x
Cc1cccc(C(=O)Oc2ccc(/C=N/NC(=O)Cc3ccc([N+](=O)[O-])cc3)cc2)c1	50	n	n	n	n	n
COc1ccc(NC(=S)N(Cc2ccccn2)Cc2ccccc2Cl)cc1	n	n	n	n	x	x
COc1ccc(Cl)cc1N1C(=N)SCC1=O	n	n	n	n	x	x
O=C(CCCNc1ccccc1)N/N=C/c1cccs1	n	n	n	n	x	x
CCOc1cccc(CN2CCCC(CCC(=O)NCc3ccccc3F)C2)c1O (stereo unspecified)	56	n	n	n	x	x
C/C(=N\NC(=S)NC1CCCCC1)c1ccccc1	n	n	n	n	n	n
CCCCC(CC)C(=O)Nc1ncc([N+](=O)[O-])s1 (stereo unspecified)	59	n	n	n	x	x
CS(=O)(=O)Cc1nc2ccccc2oc1=O	100	n	n	n	n	n
Cc1ccc(/C=N/NS(=O)(=O)c2ccccc2)o1	n	n	n	n	n	n
COc1ccc(N(CC(=O)Nc2ccc3c(c2)OCO3)S(=O)(=O)c2ccc(F)cc2)cc1	n	n	n	n	n	n
CCOC(=O)C(C)N1N=C(/C=C/c2ccc(OC)cc2)CCC1=O (stereo unspecified)	n	n	n	n	n	n
COc1ccc(C2CC(c3ccccc3)=NN2C(=O)CN2N=NC3C(=O)N(c4cccc(F)c4)C(=O)C32)cc1 (stereo unspecified)	n	n	n	n	n	n
O=C(NCCCn1ccnc1)Nc1ccc(Cl)c(Cl)c1	95	n	n	n	n	n
CCOc1ccc(Cl)cc1CNCCNCCO	n	n	n	n	n	n
